ChEMBL document CHEMBL4842351, “Synthesis and evaluation of novel and potent protease activated receptor 4 (PAR4) antagonists based on a quinazolin-4(3H)-one scaffold” (Eur J Med Chem, 2021)

Columns and labels:
[1] = target: T1, Proteinase-activated receptor 4 (Homo sapiens) (UniProt Q96RI0); test: Antagonist activity at PAR4 in human platelet-rich plasma assessed as inhibition of PAR4 AP AYPGKF-NH2-induced platelet aggregation at 0.2 uM by photo-turbidimetry assay relative to control; type: functional
T1 sequence (whole entry): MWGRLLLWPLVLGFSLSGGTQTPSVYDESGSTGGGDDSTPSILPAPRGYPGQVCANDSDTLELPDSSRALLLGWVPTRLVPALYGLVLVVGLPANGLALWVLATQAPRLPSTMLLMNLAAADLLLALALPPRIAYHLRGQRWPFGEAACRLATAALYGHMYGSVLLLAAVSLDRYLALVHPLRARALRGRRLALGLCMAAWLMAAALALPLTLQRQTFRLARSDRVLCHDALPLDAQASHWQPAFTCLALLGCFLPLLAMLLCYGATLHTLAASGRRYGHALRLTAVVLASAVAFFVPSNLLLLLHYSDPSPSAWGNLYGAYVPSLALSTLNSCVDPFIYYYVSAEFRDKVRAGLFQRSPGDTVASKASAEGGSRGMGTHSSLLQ
How it was run: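 Human PRP from donated blood, spun at 160×g for 15 min, then adjusted to 3×10⁸/mL with PPP (2000×g, 15 min). Compound or saline vehicle preincubated with PRP for 5 min at 37 °C. Aggregation induced by AYPGKF-NH₂; maximal aggregation measured by light transmittance for 5 min. Percent inhibition at a single point; IC50 from ≥5 concentrations by curve fitting.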

[2] = target: T2, Proteinase-activated receptor 1 (Homo sapiens, UniProt P25116); test: Antagonist activity at human PAR1 expressed in Ga15-HEK293 cells assessed as reduction in PAR1 AP SFFLRR-NH2-induced cytosolic calcium incubated for 24 hrs by FLIPR - calcium mobilization assay; type: functional, cell-based
T2 sequence (P25116 whole entry): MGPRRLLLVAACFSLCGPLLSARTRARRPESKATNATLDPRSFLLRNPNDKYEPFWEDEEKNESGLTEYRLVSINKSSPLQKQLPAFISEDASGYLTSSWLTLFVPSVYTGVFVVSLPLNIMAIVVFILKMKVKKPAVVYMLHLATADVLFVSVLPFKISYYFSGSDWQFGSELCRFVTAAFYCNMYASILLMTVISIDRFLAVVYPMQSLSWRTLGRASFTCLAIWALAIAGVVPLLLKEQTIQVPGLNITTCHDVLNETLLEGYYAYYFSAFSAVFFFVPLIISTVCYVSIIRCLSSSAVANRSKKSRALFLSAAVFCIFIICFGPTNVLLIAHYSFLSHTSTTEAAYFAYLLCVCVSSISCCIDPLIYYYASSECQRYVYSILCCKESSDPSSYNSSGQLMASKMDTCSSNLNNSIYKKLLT
How it was run: (§1)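 HEK293/Gα15 cells stably expressing human PAR1, PAR2 or PAR4, seeded at 45,000 cells/well and grown for 24 h at 37 °C, 5% CO₂. Cells loaded with calcium dye for 60 min at 37 °C in the dark. Compounds diluted from DMSO in HBSS and preincubated in the dark at room temperature. Agonists: SFFLRR (PAR1), 2-furoyl-LIGRLO-NH₂ (PAR2), AYPGKF-NH₂ (PAR4). Fluorescence read on FLIPR; 10-point half-log curves; mean of ≥2 determinations.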

[3] = target: T3, Proteinase-activated receptor 2 (Homo sapiens, UniProt P55085); test: Antagonist activity at human PAR2 expressed in Ga15-HEK293 cells assessed as reduction in PAR2 AP 2-furoyl-LIGRLO-NH2-induced cytosolic calcium incubated for 24 hrs by FLIPR - calcium mobilization assay; type: functional, cell-based; how it was run: as §1
T3 sequence (P55085 whole entry): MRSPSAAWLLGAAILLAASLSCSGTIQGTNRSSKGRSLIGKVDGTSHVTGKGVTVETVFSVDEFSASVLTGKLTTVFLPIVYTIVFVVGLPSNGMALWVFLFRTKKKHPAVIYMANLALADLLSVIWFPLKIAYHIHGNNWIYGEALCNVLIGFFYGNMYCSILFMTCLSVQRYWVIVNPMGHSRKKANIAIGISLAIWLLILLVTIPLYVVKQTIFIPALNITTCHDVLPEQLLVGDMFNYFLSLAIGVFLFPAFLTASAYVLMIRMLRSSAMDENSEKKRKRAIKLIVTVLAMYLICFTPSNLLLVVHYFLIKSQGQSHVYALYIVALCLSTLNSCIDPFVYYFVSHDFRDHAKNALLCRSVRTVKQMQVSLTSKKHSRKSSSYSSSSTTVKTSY

[4] = target: T4, Proteinase-activated receptor 4 (Homo sapiens, UniProt Q96RI0); test: Antagonist activity at human PAR4 expressed in Ga15-HEK293 cells assessed as reduction in PAR4 AP AYPGKF-NH2-induced cytosolic calcium incubated for 24 hrs by FLIPR - calcium mobilization assay; type: functional, cell-based; how it was run: as §1
T4 sequence (Q96RI0 whole entry): T1 sequence (whole entry)

Row | inhibition [1] | Compound | also measured
1 | 19.8% | Cn1cnc2c(-c3nc4c(s3)CCCC4)cccc2c1=O | 
2 | 32.3% | Cc1cc(-c2nc3c(Cl)cc(OCCNS(=O)(=O)c4ccc(Cl)cc4)cc3s2)c2ncn(C)c(=O)c2c1 | 
3 | 27.7% | C#CCn1cnc2c(-c3nc4c(F)cc(OC)cc4s3)cc(C)cc2c1=O | 
4 | 26.8% | CCn1cnc2c(-c3nc4c(s3)CCCC4)cc(C)cc2c1=O | 
5 | 17.4% | COc1ccccc1-c1cc(C)cc2c(=O)n(C)cnc12 | 
6 | 18.8% | CCn1cnc2c(-c3nc4c(F)cc(OC)cc4s3)cc(C)cc2c1=O | 
7 | 8.7% | Cc1cc(-c2nc3c(Cl)cc(OCCNS(=O)(=O)c4ccc(F)cc4)cc3s2)c2ncn(C)c(=O)c2c1 | 
8 | 25.7% | CCc1cc(-c2nc3c(s2)CCCC3)c2ncn(C)c(=O)c2c1 | 

More lines, now with the values behind:

Row | Compound | inhibition [1] | also measured
9 | Cc1cc(-c2nc3c(s2)CCCC3)c2nc(C)n(C)c(=O)c2c1 | 17% | 
10 | CCCCc1cc(-c2nc3c(Cl)cc(OC)cc3s2)c2ncn(C)c(=O)c2c1 |  | inhibition ([1]; filed as antagonist): 47.6%
11 | CCc1cc(-c2nc3c(Cl)cc(OC)cc3s2)c2ncn(C)c(=O)c2c1 |  | inhibition ([1]; filed as antagonist): 92.8%; IC50 [2]: > 3160 nM; IC50 [3]: > 1000 nM; IC50 [4]: 6.8 nM
12 | COc1cc(Cl)c2nc(-c3cc(C)cc4c(=O)n(C)c(C)nc34)sc2c1 | 39.8% | 
13 | COc1cc(F)c2nc(-c3cc(C)cc4c(=O)n(C)cnc34)sc2c1 |  | IC50 [2]: > 3160 nM; IC50 [3]: > 1000 nM; IC50 [4]: 3.2 nM
14 | Cc1cc(-c2nc3c(Cl)cc(OCCNC(=O)OC(C)(C)C)cc3s2)c2ncn(C)c(=O)c2c1 |  | inhibition ([1]; filed as antagonist): 54.1%
15 | COc1cc(F)c2nc(-c3cc(C)cc4c(=O)n(C)c(C)nc34)sc2c1 | 20.1% | 
16 | Cc1cc(-c2cccc(Cl)c2Cl)c2ncn(C)c(=O)c2c1 | 34.3% | 
17 | COc1cc(Cl)c2nc(-c3cccc4c(=O)n(C)cnc34)sc2c1 | 25.6% | 
18 | COCn1cnc2c(-c3nc4c(Cl)cc(OC)cc4s3)cc(C)cc2c1=O |  | inhibition ([1]; filed as antagonist): 45.3%
19 | CCOCn1cnc2c(-c3nc4c(Cl)cc(OC)cc4s3)cc(C)cc2c1=O |  | inhibition ([1]; filed as antagonist): 91.2%
20 | Cc1cc(-c2nc3c(s2)CCCC3)c2ncn(C)c(=O)c2c1 |  | IC50 [2]: > 3160 nM; IC50 [3]: > 1000 nM; IC50 [4]: 5.7 nM
21 | COc1cc(F)c2nc(-c3cc(C)cc4c(=O)n(C(C)C)cnc34)sc2c1 | 10.2% | 
